Measurements as given in ChEMBL document CHEMBL1129428 (J Med Chem, 1996).

What was measured:
[1] = Partition coefficient (logP); assay type: physicochemical; settings: octanol/water
How it was run: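 Partition between 1-octanol and buffer at pH 7.4, with solutions prepared in 1-octanol before buffer is added. Quantified by UV, using λmax and ε values measured in 1-octanol.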

[2] = system: Rattus norvegicus; assay: Compound was tested for anticonvulsant activity after Oral Administration into Rats by using MES screen test after 2h,dose 50 mg/kg; number of rats out of four which were protected; assay type: functional
How it was run: (§1)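 Rats received the compound orally. […] Rats were tested in the MES screen at 0.25, 0.5, 1, 2 and 4 h. Each value is the number of rats protected out of 4. The test followed NINDS procedures.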

[3] = system: Rattus norvegicus; assay: Compound was tested for anticonvulsant activity after Oral Administration into Rats by using MES screen test after 1h,dose 50 mg/kg; number of rats out of four which were protected; assay type: functional; how it was run: as §1
[4] = system: Mus musculus; assay: Anticonvulsant activity after intraperitoneal injection into mice by using MES screen test after 0.5 hr; assay type: functional
[5] = system: Mus musculus; assay: Compound was tested for anticonvulsant activity after intraperitoneal injection into mice by using scPTZ screen test after 1 hr; assay type: functional; settings: ip
How it was run: (§2)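 Quantitative intraperitoneal mouse testing in the MES, scPTZ or rotorod neurotoxicity screens at the peak time given for each compound (0.25–2 h). ED50 or TD50 reported in mg/kg with 95% CI and slope (SE).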

[6] = system: Rattus norvegicus; assay: Compound was tested for anticonvulsant activity after Oral Administration into Rats by using MES screen test after 0.5h,dose 50 mg/kg; number of rats out of four which were protected; assay type: functional; how it was run: as §1
[7] = system: Mus musculus; assay: Anticonvulsant activity after intraperitoneal injection into mice measured in a maximal electroshock scree (MES) screen; assay type: functional
[8] = system: Rattus norvegicus; assay: Compound was tested for anticonvulsant activity after Oral Administration into Rats by using MES screen test after 4h,dose 50 mg/kg; number of rats out of four which were protected; assay type: functional; how it was run: as §1
[9] = Compound was tested for toxicity after intraperitoneal injection into mice by using neurotoxicity screen test after 1 hr; assay type: organism-based; settings: mouse, in vivo, ip; how it was run: as §2
[10] = system: Rattus norvegicus; assay: Compound was tested for anticonvulsant activity after Oral Administration into Rats by using MES screen test after 0.25h,dose 50 mg/kg; number of rats out of four which were protected; assay type: functional; how it was run: as §1
[11] = system: Mus musculus; assay: Compound was tested for anticonvulsant activity after intraperitoneal injection into mice by using MES screen test after 1 hr; assay type: functional; settings: ip; how it was run: as §2
[12] = Compound was tested for toxicity after oral administration in rat by using neurotoxicity screen test after 0.25-24 hr; assay type: organism-based; settings: in vivo
How it was run: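 Rat neurotoxicity after oral dosing, observed at 0.25, 0.5, 1, 2, 4, 6, 8 and 24 h (8 h omitted for one compound).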

[13] = system: Mus musculus; assay: Compound was tested for toxicity after intraperitoneal injection into mice by using toxicity screen test after 4 hr; assay type: organism-based; settings: in vivo, ip
How it was run: (§3)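 Mice injected intraperitoneally at 30, 100 and 300 mg/kg and examined 0.5 and 4 h afterwards. Each entry is the minimum dose giving activity (MES protection, scPTZ protection, or rotorod failure for neurotoxicity) in half or more of the mice. Activity is called absent if nothing occurs at 300 mg/kg.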

[14] = system: Mus musculus; assay: Toxicity after intraperitoneal injection into mice by using toxicity screen test after 0.5 hr; assay type: organism-based; settings: in vivo, ip; how it was run: as §3
[15] = system: Rattus norvegicus; assay: Compound was tested for anticonvulsant activity after Oral Administration into Rats by using MES screen test after 4h,dose 12.5 mg/kg; number of rats out of four which were protected; assay type: functional; how it was run: as §1
[16] = system: Rattus norvegicus; assay: Compound was tested for anticonvulsant activity after Oral Administration into Rats by using MES screen test after 2h,dose 12.5 mg/kg; number of rats out of four which were protected; assay type: functional; how it was run: as §1
[17] = system: Rattus norvegicus; assay: Compound was tested for anticonvulsant activity after Oral Administration into Rats by using MES screen test after 1h,dose 12.5 mg/kg; No activity was demonstarted; assay type: functional, organism-based; parameters: dose 12.5 mg/kg; how it was run: as §1
[18] = system: Mus musculus; assay: Anticonvulsant activity after intraperitoneal injection into mice by using scPTZ screen after 0.5 hr; assay type: functional
[19] = system: Rattus norvegicus; assay: Compound was tested for anticonvulsant activity after Oral Administration into Rats by using MES screen test after 0.5h,dose 12.5 mg/kg; No activity was demonstarted; assay type: functional, organism-based; parameters: dose 12.5 mg/kg; how it was run: as §1
[20] = system: Rattus norvegicus; assay: Compound was tested for anticonvulsant activity after Oral Administration into Rats by using MES screen test after 0.25h,dose 12.5 mg/kg; No activity was demonstarted; assay type: functional, organism-based; parameters: dose 12.5 mg/kg; how it was run: as §1
[21] = system: Rattus norvegicus; assay: Anticonvulsant activity after oral administration into rats; assay type: functional; parameters: concentration or dose not given beside the values
[22] = system: Rattus norvegicus; assay: Compound was tested for anticonvulsant activity after Oral Administration into rat by using MES screen test after 4 hr; assay type: functional
How it was run: (§4)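 Rats dosed orally, typically at 50 mg/kg first, then mostly 12.5 mg/kg (some compounds at 30 mg/kg), and tested by maximal electroshock. Four rats per compound, scored at 0.25, 0.5, 1, 2 and 4 h as the number of rats protected out of 4.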

[23] = system: Rattus norvegicus; assay: Compound was tested for anticonvulsant activity after Oral Administration into Rats by using MES screen test after 1h,dose 12.5 mg/kg; number of rats out of four which were protected; assay type: functional; how it was run: as §1
[24] = Compound was tested for toxicity after intraperitoneal injection into mice by using neurotoxicity screen test after 2 hr; assay type: organism-based; settings: mouse, in vivo, ip; how it was run: as §2
[25] = system: Rattus norvegicus; assay: Compound was tested for anticonvulsant activity after Oral Administration into Rats by using MES screen test after 2h,dose 12.5 mg/kg; No activity was demonstarted; assay type: functional, organism-based; parameters: dose 12.5 mg/kg; how it was run: as §1
[26] = system: Rattus norvegicus; assay: Compound was tested for anticonvulsant activity after Oral Administration into Rats by using MES screen test after 4h,dose 30 mg/kg; number of rats out of four which were protected; assay type: functional; how it was run: as §1
[27] = system: Rattus norvegicus; assay: Compound was tested for anticonvulsant activity after Oral Administration into Rats by using MES screen test after 2h,dose 30 mg/kg; number of rats out of four which were protected; assay type: functional; how it was run: as §1
[28] = system: Rattus norvegicus; assay: Compound was tested for anticonvulsant activity after Oral Administration into rat by using MES screen test after 2 hr; assay type: functional; how it was run: as §4
[29] = system: Rattus norvegicus; assay: Compound was tested for anticonvulsant activity after Oral Administration into Rats by using MES screen test after 0.25h,dose 30 mg/kg; No activity was demonstarted; assay type: functional, organism-based; parameters: dose 30 mg/kg; how it was run: as §1
[30] = system: Rattus norvegicus; assay: Compound was tested for anticonvulsant activity after Oral Administration into Rats by using MES screen test after 1h,dose 30 mg/kg; number of rats out of four which were protected; assay type: functional; how it was run: as §1
[31] = system: Mus musculus; assay: Anticonvulsant activity after intraperitoneal injection into mice by using scPTZ screen test after 4 hr; assay type: functional
[32] = system: Rattus norvegicus; assay: Compound was tested for anticonvulsant activity after Oral Administration into Rats by using MES screen test after 0.5h,dose 30 mg/kg; number of rats out of four which were protected; assay type: functional; how it was run: as §1

| Structure (SMILES) | Dose [4] [mg/kg] | ED50 [5] [mg/kg] | Dose [7] [mg/kg] | ED50 [11] [mg/kg] | Dose [13] [mg/kg] | Dose [14] [mg/kg] | Activity [15] | Activity [16] | Activity [17] | Dose [18] [mg/kg] | Activity [19] | Activity [20] | further results |
| --- | --- | --- | --- | --- | --- | --- | --- | --- | --- | --- | --- | --- | --- |
| NC(=O)N/N=C/c1ccc(Oc2ccc(F)cc2)cc1 | 30 | > 54 | 100 | 12.9 | – | – | – | – | – | – | – | – | logP [1]: 1.91; Activity [2]: 4; Activity [3]: 4; Activity [6]: 4; Activity [8]: 4; TD50 at 1 h [9]: 108 mg/kg; Activity [10]: 2; TD50 [12]: > 500 mg/kg |
| NC(=O)N/N=C/c1ccc(Oc2ccc(F)cc2Cl)cc1 | 30 | > 68 | 30 | 13.1 | 300 | 100 | – | – | – | – | – | – | Activity [2]: 4; Activity [3]: 4; Activity [6]: 4; Activity [8]: 4; TD50 at 1 h [9]: 62.5 mg/kg; Activity [10]: 4 |
| N=C(N)N/N=C/c1ccc(Oc2ccc(F)cc2)cc1 | 300 | – | 30 | – | 100 | 100 | 2 | 1 | No activity | 30 | No activity | No activity | – |
| NC(=O)N/N=C\c1ccc(Oc2cccc(F)c2F)cc1 | 100 | > 350 | 100 | 45.8 | – | – | 4 | 4 | – | 300 | – | No activity | Activity [21]: 3; ED50 [22]: 6.15 mg/kg; Activity [23]: 4; TD50 at 2 h [24]: 293 mg/kg |
| NC(=O)N/N=C\c1ccc(OC(=O)c2ccccc2)cc1 | – | – | 300 | – | – | – | – | – | No activity | – | No activity | No activity | Activity [25]: No activity |
| NC(=O)N/N=C\c1ccc(Oc2ccncc2)cc1 | – | – | 300 | – | – | – | 2 | – | No activity | – | No activity | No activity | Activity [25]: No activity |
| CCCCc1ccc(Oc2ccc(/C=N/NC(N)=O)cc2)cc1 | 300 | – | 100 | – | 300 | – | 2 | 1 | No activity | – | No activity | No activity | – |
| CC/C(=N/NC(N)=O)c1ccc(Sc2ccccc2)cc1 | 30 | – | 30 | – | 100 | 100 | – | – | – | 100 | – | – | Activity [26]: 4; Activity [27]: 3; ED50 [28]: 18.6 mg/kg; Activity [29]: No activity; Activity [30]: 4; Dose [31]: 100 mg/kg; Activity [32]: 3 |
| CC/C(=N/NC(N)=O)c1ccc(Oc2ccc(Cl)cc2)cc1 | 30 | – | – | – | 100 | 300 | – | – | – | 300 | – | – | Activity [26]: 4; Activity [27]: 4; ED50 [28]: 2.89 mg/kg; Activity [29]: No activity; Activity [30]: 4; Activity [32]: 1; TD50 at 2 h [24]: < 100 mg/kg; TD50 [12]: > 500 mg/kg |
